The values below come from ChEMBL document CHEMBL1649494, “Hypersusceptibility to azole antifungals in a clinical isolate of Candida glabrata with reduced aerobic growth” (2009).

Converted amounts (≈) assume the structure as drawn.

Assay type in all cases: functional
In assay [1] the test system is Nakaseomyces glabratus. As to the kind of experiment: Antifungal activity against Candida glabrata isolate 22853 at 10 ug after 48 hrs by disk diffusion method. Particulars: isolate 22853, 48 h, read-out: DIZ.
For assay [2], the system named is Nakaseomyces glabratus. Nature of the assay: Antifungal activity against Candida glabrata isolate 22852 at 10 ug after 48 hrs by disk diffusion method. As to conditions: isolate 22852, 48 h, read-out: DIZ.
For assay [3], the system named is Nakaseomyces glabratus. Nature of the assay: Antifungal activity against Candida glabrata isolate 21231 at 10 ug after 48 hrs by disk diffusion method. Particulars: isolate 21231, 48 h, read-out: DIZ.
In assay [4] the test system is Nakaseomyces glabratus. As to the kind of experiment: Antifungal activity against Candida glabrata isolate 22853 at 15 ug after 48 hrs by disk diffusion method. Particulars: isolate 22853, 48 h, read-out: DIZ.
Assay [5] concerns Nakaseomyces glabratus. Nature of the assay: Antifungal activity against Candida glabrata isolate 21231 by Etest method. The essentials:
(§1)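 MIC by Etest strips on Casitone agar plates (pH 7.2, chloramphenicol-supplemented), run per manufacturer's recommendations; isolates maintained on YEPD agar by regular passage.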

Assay [6] concerns Nakaseomyces glabratus. Nature of the assay: Antifungal activity against Candida glabrata isolate 22852 by Etest method. The essentials:
as §1

Assay [7] has as its system Nakaseomyces glabratus. As to the kind of experiment: Antifungal activity against Candida glabrata isolate 21231 at 15 ug after 48 hrs by disk diffusion method. As to conditions: isolate 21231, 48 h, read-out: DIZ.
Assay [8] has as its system Nakaseomyces glabratus. Nature of the assay: Antifungal activity against Candida glabrata isolate 22853 by Etest method. The essentials:
as §1

Assay [9] deals with Nakaseomyces glabratus. As to the kind of experiment: Antifungal activity against Candida glabrata isolate 22852 at 15 ug after 48 hrs by disk diffusion method. As to conditions: isolate 22852, 48 h, read-out: DIZ.

As for `CC(=O)N1CCN(c2ccc(OCC3COC(Cn4ccnc4)(c4ccc(Cl)cc4Cl)O3)cc2)CC1` (configuration not stated) [KETOCONAZOLE], the zone of inhibition at 10 µg/disc in assay [1] amounted to 16 mm; in [2], 50 mm; in assay [3] it was 33 mm.
For `Clc1ccc(COC(Cn2ccnc2)c2ccc(Cl)cc2Cl)cc1` (configuration not stated) [ECONAZOLE], in that order: 13 mm, 50 mm and 25 mm.
For `Clc1ccc(COC(Cn2ccnc2)c2ccc(Cl)cc2Cl)c(Cl)c1` (configuration not stated) [MICONAZOLE], in that order: 0 mm, 35 mm and 21 mm.
Turning to `OC(Cn1cncn1)(Cn1cncn1)c1ccc(F)cc1F` [FLUCONAZOLE], the zone of inhibition at 15 µg/disc in assay [4] was 0 mm; in [7], 21 mm; in [9] it was 50 mm. The figures for the MIC in assay [5], in assay [6] and in [8] were 6 µg/mL (≈ 19.6 µM), 0.94 µg/mL (≈ 3.07 µM) and greater than 256 µg/mL, respectively.
With `C[C@@H]1[C@H](O)[C@@H](C)/C=C/C=C/C=C/C=C/C=C/C=C/C=C/[C@H](O[C@@H]2O[C@H](C)[C@@H](O)[C@H](N)[C@@H]2O)C[C@@H]2O[C@](O)(C[C@@H](O)C[C@@H](O)[C@H](O)CC[C@@H](O)C[C@@H](O)CC(=O)O[C@H]1C)C[C@H](O)[C@H]2C(=O)O` [AMPHOTERICIN B], the values for the MIC in assay [5], in assay [6] and in assay [8] were 0.047 µg/mL (≈ 0.0509 µM), 0.032 µg/mL (≈ 0.0346 µM) and 0.047 µg/mL (≈ 0.0509 µM), respectively. Moreover, the zone of inhibition at 10 µg/disc in assay [1] turned out to be 31 mm; in assay [2], 40 mm; in [3] it was 27 mm.
Consider `Clc1ccccc1C(c1ccccc1)(c1ccccc1)n1ccnc1` [CLOTRIMAZOLE], for which the zone of inhibition at 10 µg/disc in [1] amounted to 12 mm; in assay [2], 50 mm; in assay [3], 25 mm.
Consider `C[C@@H](c1ncncc1F)[C@](O)(Cn1cncn1)c1ccc(F)cc1F` [VORICONAZOLE], for which the MIC stood at 0.047 µg/mL (≈ 0.135 µM) in [5], 0.003 µg/mL (≈ 0.00859 µM) in assay [6] and 4 µg/mL (≈ 11.5 µM) in assay [8].
